Compounds with a hit are over-represented: about 2.5% of the library has one in this group of screens.
SENP7 block – SENP7 protease inhibition. Q9BQF6. recombinant SENP7, Z-RLRGG-aminoluciferin luminescence, 40 min. inhibition, % at 5 µM. 330,000 compounds, 1.5% hits;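 active = inhibition above about 50% at the single test dose, limit read from the data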
SENP8 block-1 – SENP8 (human) protease inhibition; Q96LD8; recombinant SENP8, Nedd8 substrate fluorescence; inhibition, % at 20 µM; 360,000 compounds, 0.64% hits; AID 602440; in the data active = inhibition mostly above about 40%, no sharp cut-off; inactive = mostly below about 27%
Target sequence (Q96LD8 whole entry, looked up): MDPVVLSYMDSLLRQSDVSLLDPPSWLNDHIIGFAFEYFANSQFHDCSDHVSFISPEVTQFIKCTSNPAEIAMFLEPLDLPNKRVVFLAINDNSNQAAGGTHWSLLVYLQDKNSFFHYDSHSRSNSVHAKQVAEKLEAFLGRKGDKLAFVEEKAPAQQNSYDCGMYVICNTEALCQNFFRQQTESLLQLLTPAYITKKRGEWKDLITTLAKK
SENP8 block-2 – SENP8 protease inhibition. Q96LD8. purified SENP8, Z-RLRGG-aminoluciferin cleavage, luminescence. inhibition, % at 10 µM. 330,000 compounds, 1.2% hits. AID 2540; in the data active = inhibition above about 50%
SENP1 inh – blocks the human SENP1 SUMO protease catalytic domain | Q9P0U3 | recombinant SENP1 catalytic domain, CyPet-SUMO1-YPet FRET cleavage | inhibition, % at 10 µM | 360,000 compounds, 0.21% hits;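 active = inhibition at least 30% at 10 µM, raw YFP signal under a set limit, fluorescence ratio 0.5 to 1.5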
Target sequence (Q9P0U3 419-644 limits assumed): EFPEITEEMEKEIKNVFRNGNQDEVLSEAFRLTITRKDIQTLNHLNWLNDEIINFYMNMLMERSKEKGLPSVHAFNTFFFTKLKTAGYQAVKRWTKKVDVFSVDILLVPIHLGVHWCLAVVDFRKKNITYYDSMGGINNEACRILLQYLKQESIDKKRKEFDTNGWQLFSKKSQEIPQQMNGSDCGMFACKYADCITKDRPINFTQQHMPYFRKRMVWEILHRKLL
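material = recombinant human SENP1 catalytic domain, His6-tagged | quantity = 20 pM enzyme | reagent = 25 nM SUMO1 FRET substrate | compound dosing = 10 µM single point, 0.5% DMSO | timing = 50 min enzyme reaction, room temperature, light-protected | detection = FRET, CFP and YFP emission | control set = no-enzyme low, enzyme-DMSO high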
SENP6 inh – SENP6 protease inhibition. 330,000 compounds, 1.8% hits. inhibition, % at 10 µM. Q9GZR1. Recombinant SENP6 catalytic domain, aminoluciferin luminescence;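 active = inhibition above about 50% at the single tested dose, limit read from the data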
SENP8 conf – human SENP8 inhibition, confirmed; shares compounds with SENP7 block; Recombinant SENP8, Z-RLRGG-aminoluciferin luminescence, 60 min; inhibition, % at 12.5 µM; 6,200 compounds, 40% hits; AID 488912;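 active = mean inhibition across replicates above about 50%, limit read from the data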
SENP6 conf – confirmation of human SENP6 protease inhibitors. inhibition, % at 12.5 µM. recombinant SENP6, Z-RLRGG-aminoluciferin luminescence. shares compounds with SENP7 block. AID 488915. 6,200 compounds, 58% hits
SENP7 conf – confirmation of human SENP7 protease inhibitors; inhibition, % at 12.5 µM; shares compounds with SENP7 block; recombinant SENP7, Z-RLRGG-aminoluciferin luminescence, 40 min; 6,200 compounds, 69% hits
Casp3 select – inhibits human caspase-3 in SENP selectivity test. shares compounds with SENP7 block. purified caspase-3, Z-DEVD-aminoluciferin luminescence, 60 min. inhibition, % at 12.5 µM. 6,200 compounds, 60% hits;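 active = mean inhibition above about 50%, limit read from the data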
Target sequence (P42574 28-227 limits assumed): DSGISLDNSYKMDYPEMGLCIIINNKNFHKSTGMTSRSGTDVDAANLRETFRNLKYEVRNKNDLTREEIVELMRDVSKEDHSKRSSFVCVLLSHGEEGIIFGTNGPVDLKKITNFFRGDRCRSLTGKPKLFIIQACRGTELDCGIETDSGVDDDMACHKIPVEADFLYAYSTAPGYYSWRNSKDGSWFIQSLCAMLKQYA
SENP luc ctr – interferes with luciferase luminescence in SENP counter-screen; Pre-incubated SENP8/Z-RLRGG-aminoluciferin, luciferase luminescence interference; inhibition, % at 12.5 µM; 6,200 compounds, 39% hits; AID 488919; shares compounds with SENP7 block;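 active = mean inhibition above about 50% when retested at one dose, limit read from the data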
Of the large screens only hits and unclear results are named; the others gave an inactive call (follow-up assays come after a bar, where shown).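 The calls were made as follows, unless noted: active = mean inhibition above about 50% in the one-dose retest (limit read from the data); inactive = the rest.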

[2H]C([2H])(CCOS(N)(=O)=O)c1ccccc1	none
CNc1c(NC(=O)c2ccc3c(c2)OCO3)c(=O)oc2ccccc12	none
CCOC(=O)c1ccc(NC(=S)NCCc2ccc(F)cc2)cc1	none
Cc1ccc(NC(=O)CCNS(=O)(=O)c2cccc3nsnc23)cc1F	none
Cc1cccc(N2C(=O)c3ccc(C(=O)Nc4ccccn4)cc3C2=O)c1	none
COc1cccc(C(=O)Nc2ccc(F)c(F)c2F)c1	SENP7 block 51 | SENP8 conf inactive | SENP6 conf inactive | SENP7 conf 77 | Casp3 select 70 | SENP luc ctr 53
COc1ccc(OC)c(CNc2ccc3c(c2)nc(C)n3C)c1	none
O=C(C#Cc1ccccc1)Nc1cccc(F)c1	SENP7 block 84.3, SENP8 block-2 71.5, SENP6 inh 81.4 | SENP8 conf 84.8 | SENP6 conf 83.3 | SENP7 conf 93.0 | Casp3 select 66.8 | SENP luc ctr 74.8
CC(=O)Nc1ccc(NC2=C/C(=N/S(=O)(=O)c3cccs3)c3ccccc3C2=O)cc1	SENP7 block 54.1, SENP8 block-1 68.8, SENP8 block-2 79.2, SENP6 inh 92.8 | SENP8 conf 90.0 | SENP6 conf 95.5 | SENP7 conf 85.2 | Casp3 select 51.1 | SENP luc ctr inactive
Cc1cccc(N(C(=O)CNC(=O)c2cccs2)C(C(=O)NC2CCCC2)c2ccncc2)c1 (centres undefined)	none
COc1ccc(C(=O)O/N=C(\N)c2ccccc2)c(OC)c1	SENP7 block 81.5, SENP8 block-2 82.0, SENP6 inh 91.8 | SENP8 conf 76.0 | SENP6 conf 69.3 | SENP7 conf 89.4 | Casp3 select 84.7 | SENP luc ctr 71.6
c1coc(-c2nc(-c3ccncc3)no2)c1	SENP7 block 62.2, SENP6 inh 71.7 | SENP8 conf inactive | SENP6 conf 53.0 | SENP7 conf 84.6 | Casp3 select 81.8 | SENP luc ctr inactive
Cc1cc(C)c(S(=O)(=O)N2CCN(S(=O)(=O)N3CCOCC3)CC2)c(C)c1	none
Cc1n[nH]c(C)c1S(=O)(=O)N1CCC(C(=O)Nc2cccc(F)c2)CC1	none
N/C(=N\OC(=O)/C=C/c1ccccc1Cl)c1ccccn1	SENP7 block 88.9, SENP8 block-2 85.7, SENP6 inh 94.8 | SENP8 conf 90.7 | SENP6 conf 90.1 | SENP7 conf 100.1 | Casp3 select 85.3 | SENP luc ctr 87.5
CC(NC(=O)c1ccco1)C(=O)OC(C)C(=O)NCc1ccccc1 (centres undefined)	none
Cc1cc(/C=N/Nc2ncnc(N)c2[N+](=O)[O-])c(C)n1-c1ccccc1	SENP7 block 97.0, SENP8 block-1 55.2, SENP8 block-2 94.5 | SENP8 conf inactive | SENP6 conf 60.7 | SENP7 conf 94.8 | Casp3 select 51.5 | SENP luc ctr inactive
O=C(Nc1ccc(F)c([N+](=O)[O-])c1)c1ccc2c(c1)OCCO2	SENP7 block 69.3, SENP6 inh 56.8 | SENP8 conf inactive | SENP6 conf inactive | SENP7 conf 86.8 | Casp3 select 61.2 | SENP luc ctr inactive
Cc1cccc(N2C(=O)CC(N3CCN(c4ccccn4)CC3)C2=O)c1 (centres undefined)	none
O=C(Nc1cccc(O)c1)c1cc(-c2ccco2)on1	SENP8 block-2 84.4, SENP6 inh 92.1 | SENP8 conf 90.1 | SENP6 conf 90.7 | SENP7 conf 98.5 | Casp3 select 90.1 | SENP luc ctr 89.5
Cc1nn2cc(-c3ccc(Cl)cc3)cnc2c1Cl	SENP7 block 76 | SENP8 conf inactive | SENP6 conf inactive | SENP7 conf inactive | Casp3 select inactive | SENP luc ctr inactive
CN(C)CCn1c(SCc2ccccc2C#N)nc2c(sc3ccccc32)c1=O	none
Cc1cccc(OC(=O)c2cccnc2)c1C	none
O=C(/C=C/c1ccc2c(c1)OCCCO2)c1ccccc1O	SENP7 block 84.3, SENP8 block-2 80.8, SENP6 inh 87.5 | SENP8 conf 91.4 | SENP6 conf 92.6 | SENP7 conf 92.3 | Casp3 select 57.0 | SENP luc ctr inactive
CC(C)(C)OC(=O)N1CCc2onc(-c3ccc(Cl)cc3)c2C1=O	none (no result: SENP7 block, SENP8 block-2, SENP6 inh)
Brc1ccc(-c2nc(-c3ccccn3)no2)o1	SENP7 block 89, SENP8 block-2 87, SENP6 inh 89 | SENP8 conf 93 | SENP6 conf 94 | SENP7 conf 101 | Casp3 select 96 | SENP luc ctr 92
CCOC(=O)c1sc(NC(=O)c2ccccc2OC)nc1C	SENP7 block 102, SENP8 block-2 98, SENP6 inh 97 | SENP8 conf 80 | SENP6 conf 70 | SENP7 conf 99 | Casp3 select 63 | SENP luc ctr inactive
O=c1oc(C2(O)CCCCC2)cc2ccc(-c3ccc4[nH]ccc4c3)cc12	SENP7 block 53.3 | SENP8 conf inactive | SENP6 conf inactive | SENP7 conf inactive | Casp3 select inactive | SENP luc ctr inactive
N#Cc1c(NC(=O)c2ccccc2)sc2c1CCC2	SENP6 inh 63 | SENP8 conf inactive | SENP6 conf inactive | SENP7 conf inactive | Casp3 select inactive | SENP luc ctr inactive
CC(C)C(NS(=O)(=O)c1cccc2nsnc12)C(=O)N1CCCCC1 (centres undefined)	none
CC1CCN(CCCNC(=O)C2CCN(S(=O)(=O)N3CCC4(CC3)OCCO4)CC2)CC1	none
COc1ccc(C(O)c2cnc(C)n2Cc2ccccc2)cc1 (centres undefined)	none (no result: SENP7 block, SENP8 block-2, SENP6 inh)
Cc1c(Cl)cnc(NC(=O)COC(=O)c2ccc([N+](=O)[O-])s2)c1Cl	SENP6 inh 71 | SENP8 conf inactive | SENP6 conf 76 | SENP7 conf inactive | Casp3 select inactive | SENP luc ctr inactive
Cn1c2c(c3cc([N+](=O)[O-])ccc31)CCCC2	none
CC(NC(=O)c1ccc2ccccc2n1)c1ccc(Br)cc1 (centres undefined)	none
CN(C)c1ccc(/C=N/N2C(=O)c3ccccc3C2=O)cc1	SENP7 block 90.9, SENP8 block-2 72.4 | SENP8 conf inactive | SENP6 conf 71.2 | SENP7 conf 60.6 | Casp3 select 50.8 | SENP luc ctr inactive
Oc1cc(O)cc(/C=C/c2ccc(O)c(O)c2)c1	SENP6 inh 65 | SENP8 conf 63 | SENP6 conf 71 | SENP7 conf 83 | Casp3 select 63 | SENP luc ctr 73
Cc1ccccc1OCCC(=O)OCC(=O)NNC(=O)c1cccs1	none
CN(C)c1ccc(/C=C/c2nc3ccccc3c(=O)[nH]2)cc1	SENP7 block 95, SENP8 block-2 93 | SENP8 conf inactive | SENP6 conf 90 | SENP7 conf 103 | Casp3 select 96 | SENP luc ctr inactive

Screening results deposited in PubChem by Sanford-Burnham Center for Chemical Genomics.
